Results: PubChem BioAssay AID1217 (Sanford-Burnham Center for Chemical Genomics, 2008)
Screen size: about 190,000 compounds; about 1,300 (0.68%) were called active. This excerpt belongs to a sample that is enriched for actives. A number with no mark means an inactive call.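 Rule for the calls: active = primary screen inhibition at 20 µM above a set limit (cut at about 50% in these data); inactive = the rest.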

The compounds below were run on diaphorase (Clostridium kluyveri) (assay: diaphorase inhibitors and chemical oxidizers, primary screen, counter-screen for diaphorase-coupled primary assays, biochemical, uHTS, resorufin fluorescence (AID 1217;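 note: plate controls were DMSO with full reaction for no effect and wells lacking NADH for full effect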)). Conditions: diaphorase resazurin-to-resorufin fluorescence, NADH, 16 min; at 20 µM; active compounds read high; bacterial (C. kluyveri) enzyme, not human.
Summary of the method: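 Detection: fluorescence of resorufin formed from resazurin, Ex 544/Em 590 nm; test system: Clostridium kluyveri diaphorase enzyme; amount: 0.14 U/mL diaphorase, enzyme working solution; times: 16-min room-temperature incubation before reading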
With COc1cc(N/C=C2\CC(=O)NC(C)=C2C#N)cc(OC)c1OC the inhibition was 51.1% (active).
Work on COC(=O)c1ccc(/C=N\n2c(C)nnc2C)cc1 yielded an inhibition of -6.4%.
CCOc1ccc(-n2c(O)c(/C=N/c3ccnn3Cc3ccncc3)c3ccccc3c2=O)cc1 gave an inhibition of -12.9%.
In the case of CCc1cc(C(N)=O)c(NC(=O)c2ccc(OC)cc2)s1, the inhibition is reported as 21.1%.
For Cc1cc(C)c2c(n1)sc1c(=O)n(-c3ccccc3)c(=O)[nH]c12, the inhibition was 59.3% (active).
FC(F)(F)c1cccc(N/N=C/c2ccccc2)c1 showed an inhibition of 23.2%.
O=C(OCc1cc(Cl)ccc1OC(F)F)c1cccnc1 gave an inhibition of 10.6%.
For Cc1ccc(CNC(=O)Cn2c(=O)c3sccc3n(Cc3cccc([N+](=O)[O-])c3)c2=O)cc1, the inhibition was -2.4%.
Work on C[C@H](NC(=O)c1ccccc1Cl)C(=O)OCCOc1cccc(Cl)c1 yielded an inhibition of 11.2%.
With CCN(CC)c1ccc2cc(C(N)=O)/c(=N\NC(=O)c3ccncc3)oc2c1 the inhibition was 25%.
C=CCN1C(=O)C(O)(CC(=O)c2ccc(Cl)cc2)c2ccccc21 (stereo not drawn) gave an inhibition of 20%.
Work on Cc1nc2ccccc2n1CC(=O)N/N=C/c1cccnc1 yielded an inhibition of 8.6%.
COc1ccc(C(=O)NC(=S)NNC(=O)CCc2ccccc2)cc1 was tested, and the inhibition was 54% (active).
CN1CCN(CC(=O)Nc2cccc([N+](=O)[O-])c2)CC1 was tested, and the inhibition was 12%.
Cc1nn2c3ccccc3nc2n(C)c1=O showed an inhibition of 15.5%.
Work on O=C(CSc1nnc(-c2cccnc2)n1Cc1ccco1)c1ccc(Cl)c(Cl)c1 yielded an inhibition of 4%.
Compound COc1ccc(N2CCN(CCCNC(=O)C3CCN(S(=O)(=O)N4CCOCC4)CC3)CC2)cc1 has an inhibition of 0.3%.
Cc1nn(-c2ccccc2)c(C)c1C(=O)OCC(=O)NC(=O)NC1CCCCC1 was tested, and the inhibition was 57.3% (active).
Compound CN1CCN(C(=O)C2=C[C@H](c3ccc4c(c3)OCO4)C[C@H](OCc3ccc(CO)cc3)O2)CC1 has an inhibition of 5.9%.
With CC(=O)Nc1cccc(-c2nc3ccccc3s2)c1C the inhibition was 6.8%.
CCn1cc(C(=O)NCC2COc3ccccc3O2)c2cc(OC)c(OC)cc2c1=O (stereo not drawn) showed an inhibition of 7.1%.
For COc1ccc(OC)c(C(c2nnnn2C(C)(C)C)N2CCc3ccccc3C2)c1 (stereo not drawn), the inhibition was 29.8%.
Cc1cc(C)c2c(-n3cccc3)c(NC(=O)OCc3ccccc3)sc2n1 gave an inhibition of 18.4%.
Cc1cccc(C(=O)NNC(=O)c2cccc([N+](=O)[O-])c2)c1 gave an inhibition of 10.9%.
Work on Cc1nc2sc(C(=O)c3ccccc3)c(N)c2c2c1CCCC2 yielded an inhibition of 28.7%.
O=C(COC(=O)/C=C/c1ccc(S(=O)(=O)N2CCCCCC2)cc1)NCc1ccccc1Cl was tested, and the inhibition was 7.9%.
In the case of Cc1cc(C)nc(-n2nc(C)cc2NC(=O)c2ccc(F)cc2F)n1, the inhibition is reported as 3.4%.
Compound Brc1cc(/C=N/n2cnnc2)oc1Br has an inhibition of -5.6%.
O=C(N/N=C/c1ccc2c(c1)OCO2)C(=O)N1CCCC1 was tested, and the inhibition was -1.9%.
COc1ccc(OC)c(Nc2nc(-c3ccc(O)c(O)c3)cs2)c1 was tested, and the inhibition was 57.4% (active).
CCOc1ccc(-n2c(O)c(/C=N/Nc3nc(C)cc(C)n3)c3ccccc3c2=O)cc1 was tested, and the inhibition was -1.1%.
O=C(Cc1ccccc1)NCC1OCCc2ccccc21 (stereo not drawn) gave an inhibition of 24.1%.
In the case of COc1ccc(-c2cc(C3CCN(c4ncccc4[N+](=O)[O-])CC3)[nH]n2)cc1, the inhibition is reported as 52.2% (active).
With O=C(CSc1ccc2nnc(-c3ccccc3)n2n1)N1CCCc2ccccc21 the inhibition was 56.2% (active).
Compound Oc1c(CN2CCN(c3ccc(F)cc3)CC2)cc(Cl)c2cccnc12 has an inhibition of 14.9%.
Work on CCOc1cccc(C(=O)Nc2cccnc2)c1 yielded an inhibition of -6.7%.
Work on CC(=O)c1c(O)cc2n(c1=O)-c1ccc(Cl)cc1C2(C)C yielded an inhibition of 18.3%.
Work on N/C(=N\OC(=O)Cc1ccccc1[N+](=O)[O-])c1ccc(Br)cc1 yielded an inhibition of 23.2%.
Work on COC(=O)c1ccc(OCC(=O)NC(C)(C)C)cc1 yielded an inhibition of -15.5%.
N#Cc1c(-c2ccc(F)cc2)cc(C2CC2)nc1SCC(=O)c1cccs1 showed an inhibition of 12.8%.
For O=C(CN1CCOCC1)Nc1c(-c2ccccc2)c2cc(Br)ccc2[nH]c1=O, the inhibition was 12.8%.
CC1=C/C(=N\S(=O)(=O)c2ccccc2)C(C(C)C)=CC1=O showed an inhibition of 21.7%.
CCNc1ccc(C(=O)OCC(=O)N2c3ccccc3NC(=O)C2(C)C)cc1[N+](=O)[O-] showed an inhibition of 19.8%.
With Fc1ccccc1N=C1Nc2cccc3cccc1c23 the inhibition was 12.1%.
In the case of CC(=O)n1cc([C@@H]2C=C(C(=O)N3CCN(Cc4ccc5c(c4)OCO5)CC3)O[C@H](OCc3ccc(CO)cc3)C2)c2ccccc21, the inhibition is reported as 53.6% (active).
With CCn1cc(C(=O)N2CCN(Cc3ccc4c(c3)OCO4)CC2)c2cc(OC)c(OC)cc2c1=O the inhibition was 10.4%.
Work on CCOC(=O)C1=NOC(Cn2cc(C(C)=O)c(=O)[nH]c2=O)C1 (stereo not drawn) yielded an inhibition of 2.6%.
With CN(C)c1ccc(/C=N/Nc2cc(N3CCOCC3)nc(N3CCOCC3)n2)cc1 the inhibition was 58% (active).
Cc1ccccc1N/N=C/c1ccc(N2CCOCC2)cc1 showed an inhibition of 13.9%.
O=C(CCn1ccc([N+](=O)[O-])n1)Nc1nccs1 was tested, and the inhibition was 9.2%.
For O=C(OCC1O[C@@H](OC(=O)c2cc(O)c(O)c(O)c2)[C@@H](OC(=O)c2cc(O)c(O)c(O)c2)[C@@H](OC(=O)c2cc(O)c(O)c(O)c2)[C@@H]1OC(=O)c1cc(O)c(O)c(O)c1)c1cc(O)c(O)c(O)c1 (stereo partly drawn), the inhibition was 71.3% (active).
O=C(CSc1ccc(-c2ccco2)nn1)NCc1ccc2c(c1)OCO2 showed an inhibition of 18.6%.
With COc1cccc(/C=N/Nc2ncc(C(F)(F)F)cc2Cl)c1O the inhibition was 0%.
COc1cccc(CNn2cn[nH]c2=S)c1OCc1ccccc1 was tested, and the inhibition was 79.8% (active).
Cc1csc(NC(=O)NC2(C(F)(F)F)Oc3ccccc3O2)n1 gave an inhibition of 38.6%.
O=C(Oc1ccccc1)c1ccc2nccnc2c1 showed an inhibition of 6.5%.
For CC(C)(C)c1csc(NC2=NS(=O)(=O)c3ccccc32)n1, the inhibition was 15.4%.
With O=c1c(-c2ccccc2)coc2cc(O)ccc12 the inhibition was -8.4%.
